Legend:
A549 = assay: Antiproliferative activity against human A549 cells after 48 hrs by Alamar Blue based assay; type: functional; conditions: A549, 48 h
In short: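 Antiproliferation assay in A549 cells, reported as GI50.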

[1] = target: Tyrosine-protein kinase JAK2 (Homo sapiens, UniProt O60674); assay: Inhibition of recombinant human JAK2 (831 to 1132 residues) expressed in insect cells using 5FAM-GEEPLYWSFPAKKK-NH2 as substrate after 10 mins by caliper assay
In short: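 Biochemical kinase inhibition IC50 measured at 5 mM ATP. Values are the geometric mean of at least two independent experiments.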

Tyrosine-protein kinase JAK2, sequence (O60674 whole entry, the tested form may be a part): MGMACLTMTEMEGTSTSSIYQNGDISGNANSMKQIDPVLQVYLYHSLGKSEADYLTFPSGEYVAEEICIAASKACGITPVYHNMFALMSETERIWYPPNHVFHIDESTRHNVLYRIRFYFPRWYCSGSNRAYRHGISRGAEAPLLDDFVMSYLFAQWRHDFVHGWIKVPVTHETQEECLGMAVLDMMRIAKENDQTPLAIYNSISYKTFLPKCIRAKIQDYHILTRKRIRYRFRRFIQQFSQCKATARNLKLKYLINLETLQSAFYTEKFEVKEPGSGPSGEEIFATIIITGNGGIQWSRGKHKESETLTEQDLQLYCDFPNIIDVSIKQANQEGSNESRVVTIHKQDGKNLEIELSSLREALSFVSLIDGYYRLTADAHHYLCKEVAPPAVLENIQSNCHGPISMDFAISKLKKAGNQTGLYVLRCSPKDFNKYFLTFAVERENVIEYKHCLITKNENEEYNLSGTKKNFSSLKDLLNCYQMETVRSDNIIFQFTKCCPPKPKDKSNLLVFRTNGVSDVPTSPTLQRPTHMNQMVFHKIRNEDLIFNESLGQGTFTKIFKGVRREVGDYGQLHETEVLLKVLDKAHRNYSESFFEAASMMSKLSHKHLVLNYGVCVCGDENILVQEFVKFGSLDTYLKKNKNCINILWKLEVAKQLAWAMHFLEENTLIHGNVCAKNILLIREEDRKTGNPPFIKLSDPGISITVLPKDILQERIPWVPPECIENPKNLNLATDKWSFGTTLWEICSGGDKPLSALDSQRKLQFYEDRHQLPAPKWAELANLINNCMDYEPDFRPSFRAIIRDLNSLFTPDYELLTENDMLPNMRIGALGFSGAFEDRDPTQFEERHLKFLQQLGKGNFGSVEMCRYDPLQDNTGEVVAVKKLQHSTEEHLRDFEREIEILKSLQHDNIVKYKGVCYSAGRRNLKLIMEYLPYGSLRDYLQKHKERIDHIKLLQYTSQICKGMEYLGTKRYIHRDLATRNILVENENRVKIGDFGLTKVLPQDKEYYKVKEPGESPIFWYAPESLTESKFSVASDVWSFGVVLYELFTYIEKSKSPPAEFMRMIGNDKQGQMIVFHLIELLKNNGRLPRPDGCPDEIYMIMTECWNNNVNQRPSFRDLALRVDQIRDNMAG

Compound `CC[C@@H](C)Nc1nc(Nc2cc(N3C[C@@H]4C[C@H]3CN4C)cnc2F)ncc1C` has a GI50 (A549) of over 10 µM and an IC50 [1] of over 30 µM.

Source: ChEMBL document CHEMBL4138312 (J Med Chem, 2018)
